Active and inactive are the calls of the source. The rule behind the calls is not given here.
Tests used:
HepG2 = assay: Cytotoxicity against human HepG2 cells after 72 hrs by MTT assay; type: functional, cell-based; conditions: HepG2, 72 h
Method in brief: (§1)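 MTT assay. Cells were plated and grown 24 h at 37 °C, 5% CO2, then exposed to compound in medium with 0.1% DMSO for 72 h. MTT (5 mg/mL in PBS) was added for 4 h and absorbance read at 490 nm. IC50 was taken from dose-response curves; at least three independent experiments.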

[1] = Induction of NO release assessed as nitrite formation in PBS at 100 uM up to 300 mins by Griess assay
Method in brief: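 Compound at 100 μM was incubated at 37 °C in PBS, pH 7.4, containing 2% DMSO and 5.0 mM L-cysteine, in acellular or HepG2 cell lysates, and sampled over time. Samples were mixed with Griess reagent at 37 °C for 15 min and read at 540 nm. Nitrite was quantified against a sodium nitrite standard curve, in triplicate.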

H22 [2] = assay: Antitumor activity against human H22 cells xenografted in ICR mouse assessed as tumor growth inhibition at 20 mg/kg, iv administered once daily for 21 days measured post last dose relative to control; conditions: 504 h, read-out: TGI
HCT-116 = assay: Cytotoxicity against human HCT116 cells after 72 hrs by MTT assay; type: functional, cell-based; conditions: HCT-116, 72 h; method in brief: as §1
L02 = assay: Cytotoxicity against human LO2 cells after 72 hrs by MTT assay; type: cell-based; conditions: L02, 72 h; method in brief: as §1
HL-60 = assay: Cytotoxicity against human HL60 cells after 72 hrs by MTT assay; type: functional, cell-based; conditions: HL-60, 72 h; method in brief: as §1
H22 [3] = assay: Antitumor activity against […] H22 cells xenografted in ICR mouse assessed as tumor growth inhibition at 30 mg/kg, iv administered once daily for 21 days measured post last dose relative to control; type: functional; conditions: 504 h, read-out: TGI
SMMC-7721 = assay: Cytotoxicity against human SMMC7721 cells after 72 hrs by MTT assay; type: functional, cell-based; conditions: SMMC-7721, 72 h; method in brief: as §1
Mus musculus = assay: Toxicity in ICR mouse xenografted with […] cells assessed as body weight at 30 mg/kg, iv administered once daily for 21 days measured post last dose (reference value: 26 +/- 0.6 g); type: organism-based; conditions: in vivo, 504 h

SMILES: COc1ccc2c(c1OCCCCCCCCO[N+](=O)[O-])CN1CCc3cc4c(cc3C1C2)OCO4 (centres undefined)
- IC50 (HepG2): > 100 µM

SMILES: COc1ccc2cc3[n+](cc2c1OCCCCCCCCCCO[N+](=O)[O-])CCc1cc2c(cc1-3)OCO2
- IC50 (HepG2): 4.34 µM

SMILES: COc1ccc2cc3[n+](cc2c1OC(=O)CCCCCO[N+](=O)[O-])CCc1cc2c(cc1-3)OCO2
- IC50 (HepG2): > 100 µM

SMILES: COc1cc2c(cc1OC)-c1cc3ccc(OC)c(OCCCCCCCCCCO[N+](=O)[O-])c3c[n+]1CC2
- IC50 (HepG2): 5.59 µM

SMILES: COc1cc2c(cc1OC)-c1cc3ccc(OC)c(OCCCCCCCCO[N+](=O)[O-])c3c[n+]1CC2
- IC50 (HepG2): 3.91 µM
- Activity [1]: Active

SMILES: O=P1(N(CCCl)CCCl)NCCCO1 (centres undefined) [CYCLOPHOSPHAMIDE ANHYDROUS]
- inhibition in vivo at 20 mg/kg (H22 [2]): 67.1%

SMILES: COc1ccc2cc3[n+](cc2c1OC(=O)CCCCCCCO[N+](=O)[O-])CCc1cc2c(cc1-3)OCO2
- IC50 (HepG2): > 100 µM
- Activity [1]: Active

SMILES: COc1cc2c(cc1OC)-c1cc3ccc(OC)c(OC)c3c[n+]1CC2.[Cl-] [PALMATINE CHLORIDE]
- IC50 (HCT-116): > 100 µM
- IC50 (L02): > 100 µM
- IC50 (HL-60): > 100 µM
- inhibition in vivo at 30 mg/kg (H22 [3]): 41.6%
- IC50 (SMMC-7721): > 100 µM
- Activity (Mus musculus): 25.5 g
- IC50 (HepG2): > 100 µM

SMILES: COc1ccc2cc3[n+](cc2c1OC)CCc1cc2c(cc1-3)OCO2 [BERBERINE CHLORIDE]
- IC50 (HCT-116): 40 µM
- IC50 (L02): 71.5 µM
- IC50 (HL-60): 27.4 µM
- IC50 (SMMC-7721): 25.9 µM
- IC50 (HepG2): 49 µM

SMILES: COc1ccc2cc3[n+](cc2c1OCCCCO[N+](=O)[O-])CCc1cc2c(cc1-3)OCO2
- IC50 (HepG2): 18.4 µM
- Activity [1]: Active

SMILES: COc1ccc2cc3[n+](cc2c1OC(=O)CCCCCCCCCO[N+](=O)[O-])CCc1cc2c(cc1-3)OCO2
- IC50 (HepG2): > 100 µM
